Assay results taken from ChEMBL document CHEMBL1129534, “Antitumor agents. 163. Three-dimensional quantitative structure-activity relationship study of 4'-O-demethylepipodophyllotoxin analogs using the modified CoMFA/q2-GRS approach” (J Med Chem, 1996).

Molecular target: DNA topoisomerase II (Homo sapiens) (UniProt P11388+Q02880)
Test: Compound tested for ability to form a cellular covalent topoisomerase II-DNA complex.
Format: functional
Procedure, shortened: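 Read-out is intracellular covalent topoisomerase II–DNA complex formation, scored as the percentage of cellular protein–DNA complex formed (PCPDCF). For CoMFA modelling the values were transformed to ln(PCPDCF + 1).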

| Protein-DNA complex formation | SMILES |
| --- | --- |
| 83% | CCOC(=O)CC[C@H](NC(=O)c1ccc(N[C@@H]2c3cc4c(cc3[C@@H](c3cc(OC)c(O)c(OC)c3)[C@H]3C(=O)OC[C@@H]32)OCO4)cc1)C(=O)OCC |
| 34% | COc1cc([C@@H]2c3cc4c(cc3[C@@H](Oc3ccc(O)cc3)[C@H]3COC(=O)[C@H]23)OCO4)cc(OC)c1O |
| 50% | COC(=O)c1cc(N[C@@H]2c3cc4c(cc3[C@@H](c3cc(OC)c(O)c(OC)c3)[C@H]3C(=O)OC[C@@H]32)OCO4)cc(C(=O)OC)c1 |
| 130% | COc1cc([C@@H]2c3cc4c(cc3[C@@H](NCc3cccc([N+](=O)[O-])c3)[C@H]3COC(=O)[C@H]23)OCO4)cc(OC)c1O |
| 97% | COc1cc([C@@H]2c3cc4c(cc3[C@@H](Nc3ccc(Oc5ccccc5)cc3)[C@H]3COC(=O)[C@H]23)OCO4)cc(OC)c1O |
| 179% | COc1cc([C@@H]2c3cc4c(cc3[C@@H](Nc3ccc(Br)cc3)[C@H]3COC(=O)[C@H]23)OCO4)cc(OC)c1O |
| 64% | COc1cc([C@@H]2c3cc4c(cc3[C@@H](Nc3ccc(I)cc3)[C@H]3COC(=O)[C@H]23)OCO4)cc(OC)c1O |
| 164% | COc1cc([C@@H]2c3cc4c(cc3[C@@H](Nc3ccc5c(c3)OCO5)[C@H]3COC(=O)[C@H]23)OCO4)cc(OC)c1O |
| 11% | COc1cc([C@@H]2c3cc4c(cc3[C@@H](Nc3cc(N)ccc3O)[C@H]3COC(=O)[C@H]23)OCO4)cc(OC)c1O |
| 160% | COc1cc([C@@H]2c3cc4c(cc3[C@@H](NC(=O)c3ccc([N+](=O)[O-])cc3)[C@H]3COC(=O)[C@H]23)OCO4)cc(OC)c1O |
| 123% | COc1cc([C@@H]2c3cc4c(cc3[C@@H](Nc3cnc5ccccc5c3)[C@H]3COC(=O)[C@H]23)OCO4)cc(OC)c1O |
| 149% | COc1cc([C@@H]2c3cc4c(cc3[C@@H](NC(=O)c3cccc(N)c3)[C@H]3COC(=O)[C@H]23)OCO4)cc(OC)c1O |
| 99% | COc1cc([C@@H]2c3cc4c(cc3[C@@H](NCc3ccc(C(F)(F)F)cc3)[C@H]3COC(=O)[C@H]23)OCO4)cc(OC)c1O |
| 284% | COc1cc([C@@H]2c3cc4c(cc3[C@@H](NCc3ccc(C#N)cc3)[C@H]3COC(=O)[C@H]23)OCO4)cc(OC)c1O |
| 83% | COC(=O)c1cc(N[C@@H]2c3cc4c(cc3[C@@H](c3cc(OC)c(O)c(OC)c3)[C@H]3C(=O)OC[C@@H]32)OCO4)ccc1O |

| SMILES | Protein-DNA complex formation |
| --- | --- |
| COc1cc([C@@H]2c3cc4c(cc3[C@@H](Nc3cc(F)cc(F)c3)[C@H]3COC(=O)[C@H]23)OCO4)cc(OC)c1O | 115% |
| COc1cc([C@@H]2c3cc4c(cc3[C@H](O)[C@H]3COC(=O)[C@H]23)OCO4)cc(OC)c1O | 3.3% |
| COc1cc([C@@H]2c3cc4c(cc3[C@@H](Nc3ccccn3)[C@H]3COC(=O)[C@H]23)OCO4)cc(OC)c1O | 97% |
| COc1cc([C@@H]2c3cc4c(cc3[C@@H](Nc3ccc([N+](=O)[O-])cc3)[C@H]3COC(=O)[C@H]23)OCO4)cc(OC)c1O | 323% |
| COc1cc([C@@H]2c3cc4c(cc3[C@@H](NC(=O)c3ccccc3O)[C@H]3COC(=O)[C@H]23)OCO4)cc(OC)c1O | 160% |
| COc1cc([C@@H]2c3cc4c(cc3[C@@H](Nc3ccc(F)cc3)[C@H]3COC(=O)[C@H]23)OCO4)cc(OC)c1O | 213% |
| COc1cccc(N[C@@H]2c3cc4c(cc3[C@@H](c3cc(OC)c(O)c(OC)c3)[C@H]3C(=O)OC[C@@H]32)OCO4)c1 | 104% |
| COc1cc([C@@H]2c3cc4c(cc3[C@@H](NC(=O)c3cccc([N+](=O)[O-])c3)[C@H]3COC(=O)[C@H]23)OCO4)cc(OC)c1O | 86% |
| COc1cc([C@@H]2c3cc4c(cc3[C@@H](Nc3cccc(Cl)c3)[C@H]3COC(=O)[C@H]23)OCO4)cc(OC)c1O | 51% |
| COc1cc([C@@H]2c3cc4c(cc3[C@@H](NCc3ccc([N+](=O)[O-])cc3)[C@H]3COC(=O)[C@H]23)OCO4)cc(OC)c1O | 216% |
